Experimental data: publication PMC6689428 (Biochimica et biophysica acta. Biomembranes, 2019)

Assays:
[1] = tested on: E. coli ATCC 25922 biofilms; test: Disruption of 24 h established biofilms, XTT; format: cell-based, Escherichia coli; settings: 24 h preformed E. coli ATCC 25922 biofilms
S. aureus USA300 [2] = settings: ref [10]; cited from earlier work
E. coli = settings: ref [50], [10]; cited from earlier work
E. coli ML-35p = test: Outer and inner membrane permeabilization; format: cell-based, Escherichia coli; settings: peptides at 6.25 μM, absorbance for 40 min
Method in brief: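 Cells came from a single colony grown overnight in TSB at 37°C and were washed three times in PBS. They were diluted to ~10^6 CFU/mL in PBS containing 0.3 mg/mL TSB. Peptide was 0 to 12.5 μM, with 30 μM nitrocefin or 2.5 mM ONPG per well. Absorbance at 490 and 420 nm was followed for 40 min at 37°C.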

S. aureus USA300 [3] = test: Membrane permeation, propidium iodide; format: cell-based, Staphylococcus aureus; settings: S. aureus USA300, peptides at 3.12 μM, 10 mM PBS, 37°C, read for 2 h
Method in brief: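 Cells were suspended in 10 mM PBS at final OD600 ~0.1 with propidium iodide and serially diluted 10× peptide. They were held at 37°C shaking at 100 rpm. Fluorescence (ex 584/em 620 nm) was read every 5 min for 2 h. Plots used averages of duplicate experiments.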

[4] = tested on: S. aureus USA300 biofilms; test: Disruption of 24 h established biofilms, XTT; format: cell-based, Staphylococcus aureus; settings: 24 h preformed S. aureus USA300 biofilms, 24 h treatment in TSB
Method in brief: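 Exponential-phase TSB culture at 10^5 CFU/mL grew 24 h at 37°C to form biofilms. Plankton was removed with a PBS wash. Biofilms took 10× peptide diluted in fresh TSB for 24 h at 37°C, were washed, then got XTT in TSB for 2 h at 37°C. A450 was blanked on media plus XTT. Growth was expressed as % of untreated biofilm wells.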

S. aureus USA300 [5] = test: Membrane depolarization, DiBAC4; format: cell-based, Staphylococcus aureus; settings: S. aureus USA300, treated at 12.5 μM, DiBAC4(3) fluorescence; Triton X-100 (0.1%) positive control

Compound: CO[C@H]1/C=C/O[C@@]2(C)Oc3c(C)c(O)c4c(O)c(cc(O)c4c3C2=O)NC(=O)/C(C)=C\C=C\[C@H](C)[C@H](O)[C@@H](C)[C@@H](O)[C@@H](C)[C@H](OC(C)=O)[C@@H]1C [rifamycin]
- Antibiofilm effect [1]: ineffective

Compound: GFKRlVQRlKDFlRKLV-amide [GF-17d3]
- Activity against S. aureus USA300 (S. aureus USA300 [2]): not active
- Activity against E. coli in the presence of chymotrypsin (E. coli): active

Compound: CN[C@H](CC(C)C)C(=O)N[C@H]1C(=O)N[C@@H](CC(N)=O)C(=O)N[C@H]2C(=O)N[C@H]3C(=O)N[C@H](C(=O)N[C@H](C(=O)O)c4cc(O)cc(O)c4-c4cc3ccc4O)[C@H](O)c3ccc(c(Cl)c3)Oc3cc2cc(c3O[C@@H]2O[C@H](CO)[C@@H](O)[C@H](O)[C@H]2O[C@H]2C[C@](C)(N)[C@H](O)[C@H](C)O2)Oc2ccc(cc2Cl)[C@H]1O [vancomycin]
- Outer membrane permeation (β-lactamase, nitrocefin) (E. coli ML-35p): unable to

Compound: NC[C@H]1O[C@H](O[C@H]2[C@H](O)[C@@H](O[C@H]3O[C@H](CO)[C@@H](O)[C@H](N)[C@H]3O)[C@H](N)C[C@@H]2N)[C@H](N)C[C@@H]1O [tobramycin]
- Membrane permeation (propidium iodide fluorescence) (S. aureus USA300 [3]): unable to damage bacterial membranes

Compound: CCCCCCCCCC(=O)N[C@@H](Cc1c[nH]c2ccccc12)C(=O)N[C@H](CC(N)=O)C(=O)N[C@@H](CC(=O)O)C(=O)N[C@@H]1C(=O)NCC(=O)N[C@@H](CCCN)C(=O)N[C@@H](CC(=O)O)C(=O)N[C@H](C)C(=O)N[C@@H](CC(=O)O)C(=O)NCC(=O)N[C@H](CO)C(=O)N[C@@H]([C@H](C)CC(=O)O)C(=O)N[C@@H](CC(=O)c2ccccc2N)C(=O)O[C@@H]1C [daptomycin]
- Concentration that essentially eliminated biofilms [4]: 6.25 µM
- Membrane depolarization (S. aureus USA300 [5]): very weak
